Source: ChEMBL document CHEMBL4028906, “Allosteric Inhibitors of SHP2 with Therapeutic Potential for Cancer Treatment” (J Med Chem, 2017)
Active and inactive are the calls of the source. The calls are words filed in the database; no cut-off is given here.

Molecular target: T1, Tyrosine-protein phosphatase non-receptor type 11 (Homo sapiens) (UniProt Q06124)
T1 sequence (whole entry): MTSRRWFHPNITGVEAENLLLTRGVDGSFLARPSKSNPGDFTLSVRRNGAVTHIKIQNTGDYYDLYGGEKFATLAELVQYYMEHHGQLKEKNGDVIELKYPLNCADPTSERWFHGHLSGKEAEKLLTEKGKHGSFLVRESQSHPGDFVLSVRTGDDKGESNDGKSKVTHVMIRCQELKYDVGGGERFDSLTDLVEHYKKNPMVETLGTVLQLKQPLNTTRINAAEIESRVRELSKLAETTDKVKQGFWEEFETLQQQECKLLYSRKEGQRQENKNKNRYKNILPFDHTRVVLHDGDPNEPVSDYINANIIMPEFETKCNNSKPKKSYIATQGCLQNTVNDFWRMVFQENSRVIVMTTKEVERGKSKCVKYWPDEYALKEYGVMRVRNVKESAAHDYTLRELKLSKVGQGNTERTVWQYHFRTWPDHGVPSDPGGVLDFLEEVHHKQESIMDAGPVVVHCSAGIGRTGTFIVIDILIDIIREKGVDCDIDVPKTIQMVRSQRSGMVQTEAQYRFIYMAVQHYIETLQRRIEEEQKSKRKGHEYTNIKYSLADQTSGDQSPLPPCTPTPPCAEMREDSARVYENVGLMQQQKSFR
Experiment: Allosteric inhibition of SHP2 in human NCI-H661 cells assessed as downregulation of phosphorylated ERK1/2 levels at 20 uM after 2 hrs by Western blot analysis
Type: cell-based
Outline: (§1)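 NCI-H661 cells in 6-well plates exposed to inhibitor 2 h at 37 °C. RIPA lysates separated by SDS-PAGE, transferred to PVDF, milk-blocked, probed overnight at 4 °C for pERK1/2, ERK1/2, pAKT and AKT. Repeated at least three times.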

inhibition | SMILES
inactive | CC1(N)CCN(c2nc(-c3cc4ccccc4s3)cs2)CC1

Tested on: not listed separately
Experiment: Allosteric inhibition of SHP2 E76A mutant (unknown origin) expressed in Escherichia coli BL21(DE3) using DIFMUP as substrate preincubated for 20 mins followed by substrate addition measured after 20 mins by phosphatase assay
Parameters: species or system Homo sapiens
Outline: (§2)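 His-tagged SHP2 constructs expressed in E. coli BL21(DE3) (0.5 mM IPTG, 5 h, 30 °C) and Ni-column purified. 1.5 nM enzyme preincubated 20 min at room temperature with compound in 0.1 M sodium acetate pH 5.0. DIFMUP then added, 20 min further, fluorescence at 358/455 nm. Eight 3-fold dilutions, duplicate wells, IC50 from at least three independent experiments.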

SMILES | IC50 [µM]
COC(=O)c1ccc(-c2cccc(-c3csc(N4CCC(C)(N)CC4)n3)c2)cc1 | 3.28
CC1(N)CCN(c2nc(-c3ccc4cc(Cl)ccc4c3)cs2)CC1 | 2.68
CC1(N)CCN(c2nc(-c3ccc4cc(CO)ccc4c3)cs2)CC1 | > 100
CC1(N)CCN(c2nc(-c3cccc(-c4ccc(C#N)cc4)c3)cs2)CC1 | 1.76
CC1(C)CC(Nc2nc(-c3ccc4ccccc4c3)cs2)CC(C)(C)N1 | 2.55
CC1(N)CCN(c2nc(-c3cc4ccccc4s3)cs2)CC1 | > 100
CC1CN(c2nc(-c3ccc4ccccc4c3)cs2)CC(C)N1 (stereo unspecified) | 12.3
CC1(N)CCN(c2nc(-c3ccc4cc(C(=O)O)ccc4c3)cs2)CC1 | 51.7
COC(=O)c1ccc2cc(-c3csc(N4CCC(C)(N)CC4)n3)ccc2c1 | 1.08
CC1(N)CCN(c2cnc(-c3cccc(Cl)c3Cl)c(N)n2)CC1 | 0.12
NCC1CCCN(c2nc(-c3ccc4ccccc4c3)cs2)C1 (stereo unspecified) | 52.8
CC1(N)CCN(c2nc(-c3ccc(-c4ccc(F)cc4)cc3)cs2)CC1 | 14.2
CC1(N)CCN(c2nc(-c3cccc(-c4ccccc4)c3)cs2)CC1 | 3.62
CC1(C)CC(Nc2nc(-c3cccc(-c4ccccc4)c3)cs2)CC(C)(C)N1 | 3.27
CN1CCC(Nc2nc(-c3ccc4ccccc4c3)cs2)CC1 | 2.81
c1ccc2cc(-c3csc(NC4CCNCC4)n3)ccc2c1 | 0.73

Further lines, results first:

IC50 [µM] | SMILES
2.46 | COc1ccc2cc(-c3csc(N4CCC(C)(N)CC4)n3)ccc2c1
1.27 | CC1(N)CCN(c2nc(-c3ccc4cc(F)ccc4c3)cs2)CC1
52.3 | CC1(N)CCN(c2nc(-c3cnc4ccccc4c3)cs2)CC1
1.37 | CC1(N)CCN(c2nc(-c3ccc4cc(C#N)ccc4c3)cs2)CC1
1.49 | c1ccc2cc(-c3csc(NCC4CCCNC4)n3)ccc2c1 (stereo unspecified)
19.1 | CC1(C)CC(Nc2nc(-c3ccccc3)cs2)CC(C)(C)N1
1.48 | CC1(N)CCN(c2nc(-c3ccc4ccccc4c3)cs2)CC1
20.3 | CC1(N)CCN(c2nc(-c3ccc(-c4ccc(O)cc4)cc3)cs2)CC1
1.65 | c1ccc2cc(-c3csc(NC4CCNC4)n3)ccc2c1 (stereo unspecified)
46.5 | CC1(N)CCN(c2nc(-c3cccc4c3oc3ccccc34)cs2)CC1
5.32 | CC1(C)CC(Nc2nc(-c3ccc(-c4ccccc4)cc3)cs2)CC(C)(C)N1

Molecular target: T1, Tyrosine-protein phosphatase non-receptor type 11 (Homo sapiens)
Experiment: Allosteric inhibition of SHP2 in human SF268 cells stably expressing Yap-Luc reporter assessed as reduction in YAP transcriptional activity at 3 to 12 uM after 12 hrs by Yap-luciferase reporter gene assay
Type: cell-based
Outline: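 SF268 cells stably carrying a Yap-Luc reporter, in RPMI-1640 on 96-well plates, given inhibitor at 3, 6 and 12 μM on day 1. After 12 h, lysates read for Renilla luciferase, normalized to CellTiter-Glo signal; mean±s.d., n=3.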

inhibition | SMILES
inactive | CC1(N)CCN(c2nc(-c3cc4ccccc4s3)cs2)CC1

Molecular target: Tyrosine-protein phosphatase non-receptor type 11 (Homo sapiens, UniProt Q06124)
Experiment: Allosteric inhibition of SHP2 PTP domain (unknown origin) expressed in Escherichia coli BL21(DE3) using DIFMUP as substrate preincubated for 20 mins followed by substrate addition measured after 20 mins by phosphatase assay
Outline: as §2

IC50 [µM] | SMILES
> 100 | CC1(C)CC(Nc2nc(-c3ccccc3)cs2)CC(C)(C)N1

Molecular target: T1, Tyrosine-protein phosphatase non-receptor type 11 (Homo sapiens)
Experiment: Allosteric inhibition of SHP2 in human NCI-H661 cells assessed as downregulation of phosphorylated AKT levels at 20 uM after 2 hrs by Western blot analysis
Type: cell-based
Outline: as §1

inhibition | SMILES
inactive | CC1(N)CCN(c2nc(-c3cc4ccccc4s3)cs2)CC1
